# Bioassay records: PubChem BioAssay, several laboratories
# Hits are enriched below; roughly 12% of the tested compounds scored in any of these assays.
# L major viab = Leishmania major promastigote growth inhibition, primary screen; Leishmania major promastigotes, resazurin fluorescence viability; inhibition, % at 10 µM; 200,000 compounds, 9% hits; in the data active = inhibition above about 50%;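 also: promastigotes grown with compound for 44 hours at 28 °C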
# Diaphorase inh = diaphorase inhibitors and chemical oxidizers, primary screen, counter-screen for diaphorase-coupled primary assays, biochemical, uHTS, resorufin fluorescence | AID 1217, 2008 | inhibition, % at 20 µM | diaphorase resazurin-to-resorufin fluorescence, NADH, 16 min; bacterial (C. kluyveri) enzyme, not human | 190,000 compounds, 0.69% hits;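 active = primary screen inhibition at 20 µM above a set limit, cut at about 50% in these data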;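 also: plate controls were DMSO with full reaction for no effect and wells lacking NADH for full effect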
#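 Assay system: diaphorase enzyme from Clostridium kluyveri. Quantity: enzyme working solution with 0.14 U/mL diaphorase. Schedule: reaction incubation of 16 min at room temperature. Technique: resorufin fluorescence, excitation 544 nm, emission 590 nm. Controls: No-NADH positive control and DMSO neutral control.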
# WT yeast gro inh = growth inhibition of WT strain, primary screen, mitochondrial fusion inhibitor project, WT and mutant strains, chemical genetic | mitochondrial fusion phenotypic screen | 190,000 compounds, 2.1% hits | inhibition, % at 10 µM; in the data active = inhibition above about 58%; tested in S. cerevisiae
# Cl transport mod = KCC2 cotransporter modulators, thallium flux, primary screen, cell-based, HEK293 KCC2, FluoZin-2 fluorescence, MLSMR; AID 1456, 2008; KCC2 cells, thallium flux FluoZin-2 fluorescence; 190,000 compounds, 2.2% hits; B-score of Tl+ flux slope (higher = more flux/activation; lower = inhibition) at 10 µM; Solute carrier family 12 member 5 (Homo sapiens), Q9H2X9;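 active = thallium flux slope and its plate-corrected score both differing from the plate sample mean at a set confidence after two filtering rounds, in either direction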;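 also: slope of fluorescence scaled to starting intensity during 10 to 20 s after thallium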
# Target sequence (Q9H2X9 whole entry, looked up): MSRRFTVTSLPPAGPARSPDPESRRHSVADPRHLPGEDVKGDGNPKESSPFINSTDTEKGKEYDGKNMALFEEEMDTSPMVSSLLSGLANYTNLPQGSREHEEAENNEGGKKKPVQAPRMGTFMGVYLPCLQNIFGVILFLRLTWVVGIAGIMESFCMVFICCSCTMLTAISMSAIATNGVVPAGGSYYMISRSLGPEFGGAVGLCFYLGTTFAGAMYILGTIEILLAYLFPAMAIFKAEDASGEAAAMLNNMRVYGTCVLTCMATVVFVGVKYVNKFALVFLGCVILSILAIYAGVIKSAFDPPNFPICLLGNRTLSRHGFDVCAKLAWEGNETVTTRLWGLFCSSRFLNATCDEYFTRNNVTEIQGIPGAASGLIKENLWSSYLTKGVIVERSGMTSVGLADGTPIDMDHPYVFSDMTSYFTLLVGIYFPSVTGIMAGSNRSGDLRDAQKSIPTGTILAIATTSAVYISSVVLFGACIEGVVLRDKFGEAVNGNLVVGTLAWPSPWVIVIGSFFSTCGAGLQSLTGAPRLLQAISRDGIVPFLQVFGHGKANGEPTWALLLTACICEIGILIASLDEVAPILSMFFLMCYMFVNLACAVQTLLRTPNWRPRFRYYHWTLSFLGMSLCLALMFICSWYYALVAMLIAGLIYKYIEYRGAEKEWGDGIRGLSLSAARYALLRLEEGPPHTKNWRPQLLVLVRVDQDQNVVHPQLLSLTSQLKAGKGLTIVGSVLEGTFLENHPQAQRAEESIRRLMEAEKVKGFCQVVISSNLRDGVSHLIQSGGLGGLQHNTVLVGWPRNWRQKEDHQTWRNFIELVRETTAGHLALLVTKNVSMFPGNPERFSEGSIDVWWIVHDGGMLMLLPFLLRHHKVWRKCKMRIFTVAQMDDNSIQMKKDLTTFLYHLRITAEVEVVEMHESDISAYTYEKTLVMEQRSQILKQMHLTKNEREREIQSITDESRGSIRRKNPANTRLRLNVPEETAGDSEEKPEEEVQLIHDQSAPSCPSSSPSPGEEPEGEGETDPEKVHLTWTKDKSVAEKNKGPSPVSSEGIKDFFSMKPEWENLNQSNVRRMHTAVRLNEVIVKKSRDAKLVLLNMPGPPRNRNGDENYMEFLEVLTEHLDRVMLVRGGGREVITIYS
# ROMK mod = ROMK potassium channel modulators, primary screen, cell-based, thallium flux, MLSMR library; Tet-inducible ROMK, thallium flux fluorescence; actives lie on both sides; B-score at 10 µM; 130,000 compounds, 2% hits;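 active = signal ratio slope over the read window, or its plate-corrected B-score, at least 3 SD from the plate mean, either direction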;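 also: B-score of the F/F0 ratio slope over 7 to 12 s after thallium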
# Diaphorase act = compounds boosting diaphorase resazurin reduction – biochemical, uHTS, resorufin fluorescence, counter-screen for diaphorase-coupled primary assays, primary screen | activation factor at 20 µM | 190,000 compounds, 0.005% hits | Diaphorase/resazurin coupled assay, 16 min; active compounds read high; 1 = vehicle wells, 0 = NADH-free wells;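 active = diaphorase activity raised at least twofold by the compound at 20 µM; inactive = activation factor below 2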
#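 Assay system: bacterial diaphorase enzyme (C. kluyveri) / Input: enzyme 0.07 U/mL final / Medium: 50 mM HEPES pH 7.4 with 4.542 mM MgCl2, 0.005% Tween 20 / Doses: single compound dose of 20 µM, 1% DMSO final / Incubation: 16 min enzyme reaction, ambient temperature / Signal: fluorescence, excitation 544 nm and emission 590 nm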
# * hit, by the source's call; nt = no result shown.
SMILES,L major viab,Diaphorase inh,WT yeast gro inh,Cl transport mod,ROMK mod,Diaphorase act
CCCc1c(O)c2ccccc2n(-c2ccccc2)c1=O,-6.7,2.6,-15.8,nt,nt,1
O=C(c1ccc(CSc2ccc(Cl)cc2)cc1)N1CCCC1,8.2,17.5,51.1,-0.868,-0.0385,0.8
OC(COc1ccc2cc(Br)ccc2c1)CN1CCN(c2ccccn2)CC1 (stereo not drawn),-0.8,-5.7,32.5,-0.248,nt,1.1
CCN(CC)C(=O)COC(=O)c1ccc(C)c(NC(=O)c2ccco2)c1,4.3,-3.0,-3.6,0.00777,0.438,1
CCOc1ccc(NC(=O)N(C2CCCCC2)C(C)c2cccnc2)cc1 (stereo not drawn),86.9*,17.8,-6.4,0.0354,nt,0.8
CC(=O)c1cccc(CN2CCN(Cc3ccc(C)cc3)C(CCO)C2)c1 (stereo not drawn),79.3*,15.8,6.2,nt,0.214,0.8
Cc1ccnc(NC(c2ccccn2)c2c(C)[nH]c3ccccc23)c1 (stereo not drawn),74.1*,25.0,-5.7,-0.708,nt,0.8
CC(C)C(=O)Nc1ccc(C(=O)NNC(=S)NC(=O)c2ccccc2[N+](=O)[O-])cc1,-7.0,45.9,-5.3,0.302,-0.0411,0.5
CCN(CC)CCn1c(SCC(=O)NCCC2=CCCCC2)nc2c(sc3ccccc32)c1=O,67.9*,0.2,32.2,-0.144,0.245,1
O=C1Nc2ccc(Br)cc2C1(O)Cc1ccccn1 (stereo not drawn),-6.9,-6.0,-7.8,-0.303,nt,1.1
CC(C)C(=O)NC(c1ccc(N(C)C)cc1)c1c(O)ccc2ccccc12 (stereo not drawn),nt,nt,nt,0.504,nt,nt
COc1ccccc1NC(=O)N(Cc1ccco1)Cc1cc2cc(C)cc(C)c2[nH]c1=O,63.1*,32.7,27.9,nt,-0.00789,0.7
CCCCCc1c(C)nc(Nc2nc(C)c3cc(OC)ccc3n2)[nH]c1=O,98.7*,13.7,-14.6,nt,0.167,0.9
C/C(=N\NC(=O)c1ccc(N2CCCC2=O)cc1)c1ccncc1,nt,nt,nt,-0.452,-0.0239,nt
CN1CCN(CCCCOc2ccccc2C=O)CC1,99.6*,-29.6,12.0,0.362,0.596,1.3
CC(C)(C)c1ccccc1OCCN1CCCC1,89.7*,6.4,2.4,nt,0.536,0.9
CCc1nn(C(C)C(=O)NCCN2CCN(c3cccc(C)c3C)CC2)c(=O)c2cc3occc3n12 (stereo not drawn),84.5*,12.3,57.8,-1.47,nt,0.9
N#C/C(C(N)=O)=c1/ccc2c(c1)N1C3=C(CCCC3)CC3CCCCC31N=2 (stereo not drawn),73.5*,90.9*,30.5,0.0301,1.15,0.1
O=C(c1cnn2c(C(F)(F)F)cc(-c3cccs3)nc12)N1CCN(C(c2ccccc2)c2ccccc2)CC1,97.4*,6.1,3.4,-0.197,-3.1,0.9
Cc1onc(-c2ccccc2)c1CNC(=O)Nc1ccccc1,nt,nt,nt,-0.257,nt,nt
O=C(Nc1ccc([N+](=O)[O-])cn1)c1ccc(Br)o1,48.6,22.6,9.6,-0.266,0.882,0.8
CCC(=O)N1c2ccc(S(=O)(=O)CCC(=O)Nc3nccs3)cc2CC1C (stereo not drawn),8.5,11.3,4.1,nt,5.65*,0.9
Cc1ccc(N2CC(C(=O)Nc3ccccc3C(=O)NC3CCCCC3)CC2=O)cc1C (stereo not drawn),0.0,nt,nt,-0.97,-1.65,nt
O=C(Cn1cnc([N+](=O)[O-])n1)N/N=C/c1ccc(O)cc1O,-2.5,16.3,4.0,-0.0434,0.578,0.8
O=C(c1ccc(CN2CCc3ccccc3C2)cc1)N1CCN(c2ccc(F)cc2)CC1,2.9,nt,nt,nt,nt,nt
SMILES,L major viab,Diaphorase inh,WT yeast gro inh,Cl transport mod,ROMK mod,Diaphorase act
CCn1c(SCC(N)=O)nc2cc(S(=O)(=O)N3CCOCC3)ccc21,-5.3,-1.6,-5.1,0.221,0.165,1
Cc1nonc1C1CCCN1C(=O)c1cc(COc2ccc(F)cc2F)on1 (stereo not drawn),18.9,13.4,15.4,-5.46,0.239,0.9
CC(C)NC(=O)C1CCN(C2CCN(C(=O)c3cc4c(s3)CCCCC4)CC2)CC1,89.3*,1.0,7.1,-1.37,-0.572,1
Cn1c(=O)c2c(nc(CN3CCN(CCO)CC3)n2Cc2cccc3ccccc23)n(C)c1=O,99.3*,1.6,-4.3,-1.27,nt,1
COc1ccc(Nc2nc(NCC3CCCO3)c3ccccc3n2)c(OC)c1 (stereo not drawn),99.9*,1.4,12.9,-0.337,-0.157,1
CCCCC(=O)Nc1ccc(C(=O)Nc2ccc(S(=O)(=O)Nc3nccc(C)n3)cc2)cc1,78.2*,6.2,-15.2,1.07,-0.0292,0.9
Cc1cc(N2C(=O)C(O)=C(C(=O)c3ccc(C)o3)C2c2cccs2)no1 (stereo not drawn),-8.2,9.7,0.7,-3.03*,nt,0.9
CCN(CC)Cc1ccccc1Sc1ccccc1,94.4*,5.1,21.6,0.153,nt,0.9
ClCC1=Nc2cccc3cccc(c23)N1,nt,nt,nt,-7.37e-05,nt,nt
O=C(c1cccc(Cl)c1)N1CCN(Cc2ccncc2)CC1,-6.9,10.0,5.3,0.264,nt,0.9
Cc1nn(C)cc1S(=O)(=O)NC1CCCC1,-5.4,9.9,-1.0,0.466,0.0248,0.9
Brc1cccc(/C=N/Nc2nc(N3CCCCC3)nc(N3CCCCC3)n2)c1,51.8*,nt,1.5,nt,0.0732,nt
COC(=O)c1ccc(Cn2nc(C)c(Cl)c2C)o1,1.2,-1.9,-2.9,-1.13,nt,1
COc1ccc(NC(=S)N(CCCN2CCCCC2)Cc2cccs2)cc1,83.2*,0.0,8.2,-0.701,-2.18,1
CCCN(CCC)CCCNC(=S)Nc1ccc2nc3n(c(=O)c2c1)CCCCC3,60.8*,10.0,6.8,-0.846,nt,0.9
CCCn1c(CCC(=O)Nc2ccccc2Cc2ccccc2)nc2cc(S(=O)(=O)N3CCOCC3)ccc21,21.6,10.5,-9.3,-1.2,0.414,0.9
O=[N+]([O-])c1ccccc1N(CC1CO1)S(=O)(=O)c1ccccc1 (stereo not drawn),-2.1,nt,13.9,0.197,1.42,nt
CSc1ccccc1NC(=O)CN(C)CC(=O)Nc1c(F)cccc1F,-5.9,11.4,-7.2,-0.00186,1.76,0.9
COc1cccc(CNCCO)c1OCc1ccccc1,-4.6,-17.5,-14.2,0.487,0.07,1.2
O=S(=O)(CC(c1ccccc1)N1CCCCC1)c1ccc(Cl)cc1 (stereo not drawn),nt,nt,nt,-0.277,nt,nt
CC(OC(=O)c1ccc2c(c1)C(=O)N(Cc1ccncc1)C2=O)C(=O)Nc1cccc(Cl)c1Cl (stereo not drawn),-6.6,10.5,-33.5,0.792,nt,0.9
